This is one part of a sample in which hits are shown more often than they occur.
INS promoter act: activators of insulin promoter-driven GFP, primary screen, imaging, TRM-6 cells (human fetal islet line), eGFP reporter, cell count; 130,000 compounds, 0.81% hits; activation, % at 2 µM; AID 1296, 2008; plate-scaled: unstimulated 0, stimulated control 100;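 active = activation at 2 µM above a set limit, confirmed on inspection of the cell images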;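 also: share of cells whose green reporter signal exceeds an intensity cutoff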
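Assay system: TRM-6 human fetal islet cells, insulin promoter–eGFP reporter; Also added: 0.75 µM tamoxifen as reporter inducer; Schedule: 15 h tamoxifen pre-treatment, 48 h compound treatment at 37 °C; Signal: fixed-cell fluorescence microscopy, eGFP plus Hoechst; Read-out: percent activation from GFP-positive cell fraction; Control set: stimulated and unstimulated wells.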
Active calls of the source: *.

SMILES	INS promoter act
CCOC(=O)Cn1c(=N)n(Cc2ccccc2F)c2ccccc21	0.0
CCOCCCNC(=O)CSc1nc2nc(C)c(Cc3ccccc3)c(C)n2n1	133.3
CCc1ccc(C(C(=O)NCCOC)N(C(=O)Cn2nnc3ccccc32)c2cccnc2)cc1 (centres undefined)	450.0*
O=C(Nc1cccnc1)C1CCCN1S(=O)(=O)c1ccc(Cl)c(Cl)c1 (centres undefined)	481.3*
CC(C)c1nc(-c2ccccc2)c(-c2ccccc2)[nH]1	-87.0
NS(=O)(=O)c1ccc(NC(=O)CSc2nnc(-c3cnccn3)n2-c2ccccc2)cc1	217.6
COc1ccccc1C(=O)Nc1sc2c(c1C(=O)NCc1ccco1)CCCC2	6.5
Cc1ccc(-c2nc(CSCC(=O)NCc3cccnc3)c(C)o2)cc1	7.1
O=C(Cc1c(F)cccc1Cl)N1CCCC1	557.1*
Cc1cccc2c(=O)oc(-c3ccc4c(c3)C(=O)N(CC3CCCO3)C4=O)nc12 (centres undefined)	0.0
COc1cc(NS(=O)(=O)c2ccc(NC(=O)/C(=C\c3ccccc3OC)NC(=O)c3ccccc3)cc2)nc(OC)n1	-8.3
O=C(Nc1cccc(C(F)(F)F)c1)C12CC3CC(CC(C3)C1)C2	4.8
CCn1nc(C(=O)Nc2nc3ccccc3[nH]2)c2ccccc2c1=O	107.7
C=CCNC(=O)c1ccccc1NC(=O)C1COc2ccccc2O1 (centres undefined)	471.4*
COc1cccc(C(=O)Nc2ccc(Cl)c(C(F)(F)F)c2)c1	7.7
O=C(Nc1cc2c(cc1Cl)OCCCO2)c1ccccc1	-3.6
Cc1ccc[n+](/C(C(=S)NCc2ccco2)=C(/[O-])c2ccccc2Cl)c1	286.7
O=[N+]([O-])c1ccc(-c2ccc(/C=N/Nc3nc(NCc4ccccc4)nc(N4CCOCC4)n3)o2)cc1	200.0*
Cc1ccc(C(=O)Nc2ccc3nc(C)sc3c2)s1	561.5*
Cc1ccc(C)c(N/N=C2\CCCNC2=O)c1	0.0
COc1ccc(-n2nc(C#N)c(Cl)cc2=O)cc1	3.7
Cc1ccc(NC2SC(=O)N(CC(=O)O)C2=O)cc1 (centres undefined)	-3.1
COc1cccc(/C=N/NC(=O)c2nc(-c3ccccc3)cc(-c3ccccc3)n2)c1	-3.3
CCC(=O)Nc1ccnc(-c2cccnc2)n1	0.0
CC1CCc2cc(F)ccc2N1C(=O)CCl (centres undefined)	6.7
SMILES	INS promoter act
Cc1ccc(C(=O)Nc2ccc(OCc3ccccc3)cc2)cc1[N+](=O)[O-]	-6.5
CCN(c1ccccc1)S(=O)(=O)c1cc(C(=O)Oc2ccc3c(C)cc(=O)oc3c2)ccc1C	2.7
COc1ccc(N2CC(C(=O)NCCCN3CCOCC3)CC2=O)cc1 (centres undefined)	0.0
COCCN(C(=O)/C=C/c1ccccc1)c1nnc(-c2cccnc2)s1	-4.8
CCC1Oc2ccc(C)cc2N(CC(=O)N(Cc2ccc(C)o2)C2CCCC2)C1=O (centres undefined)	256.3
C=CCc1cccc2cc(C(=O)OCC(=O)c3ccccc3)c(=O)oc12	185.7
O=S(=O)([O-])CCC[n+]1c(/C=C\Nc2ccccc2)oc2ccc(-c3ccccc3)cc21	376.2*
O=C(NCc1ccc(F)cc1)C(C(=O)NCc1ccc(F)cc1)c1ncc(C(F)(F)F)cc1Cl	0.0
COC(=O)c1c(NC(=O)c2ccco2)sc(C(=O)N(C)C)c1C	104.7
COc1ccc(C(=O)NNC2CC(=O)N(Cc3ccc(Cl)cc3)C2=O)cc1OC (centres undefined)	-3.2
COC(=O)C(Cc1cnc(Cl)s1)(C(=O)OC)c1ccc([N+](=O)[O-])cc1	535.7*
CC(C)C[C@@H]1NC(=O)[C@H](Cc2ccc(O)cc2)NC(=O)c2cc([N+](=O)[O-])cc(I)c2NCCC[C@@H](C(N)=O)NC1=O	4.5
CC(=O)N1CCN(C(=S)c2ccc(N(C)C)cc2)CC1	6.7
CCn1c(SCC(=O)N2CCN(c3ccccc3)CC2)nnc1-c1ccncc1	5.6
Cc1cc(C)nc(SCC(=O)N/N=C/c2cccn2-c2ccc(O)cc2)n1	106.3*
O=C(NCc1cccs1)C1CCN(S(=O)(=O)c2cccc3nsnc23)CC1	-8.3
O=C(COC(=O)/C=C/c1ccc(Br)o1)NCCCN1CCCC1=O	9.1
COc1ccccc1NC(=O)c1ccc(NC(=O)COC(=O)CC(NC(=O)c2ccccc2Cl)c2ccccc2)cc1 (centres undefined)	-3.3
CCC(CC)N=C1NS(=O)(=O)c2cc([N+](=O)[O-])ccc21	-5.9
CC(C(=O)Nc1cc([N+](=O)[O-])ccc1Cl)N1CCN(c2ccc(O)cc2)CC1 (centres undefined)	-72.4
Cc1nccn1CC(=O)N/N=C/c1cccc(O)c1	-3.4
COc1ccccc1C(=O)NNC(=O)c1sccc1-n1cccc1	138.5
COc1cc(S(=O)(=O)N2CCN(C(=O)c3ccccc3F)CC2)c(OC)cc1NC(C)=O	-3.2
O=C1CCC(C(=O)N2CCC(CO)(Cc3ccc(Cl)cc3)CC2)=NN1	-7.7
CCOC(=O)c1sc2nc(C)[nH]c(=S)c2c1C	-78.6
SMILES	INS promoter act
COC(=O)C(CCSC)NC(=O)c1cc2c(n(-c3ccccc3)c1=O)CC(C)(C)CC2=O (centres undefined)	7.7
Cc1cc(NC(=O)/C=C/c2cccc(Cl)c2)n(-c2nc3ccccc3[nH]2)n1	300.0*
COc1ccccc1/C=C/C(=O)N1CCCC1	2.9
O/N=C/c1ccc(OCC(O)COc2ccc(/C=N/O)cc2)cc1	3.2
CCn1cc(/C=N/NC(=O)c2ccc3c(c2)OCO3)cn1	-6.5
O=C(CCCN1C(=O)c2ccccc2C1=O)NCc1cccnc1	473.3*
COc1ccc(NC(=O)CC2SC(=N)N(c3ccccc3)C2=O)c(OC)c1 (centres undefined)	118.2
COc1ccc(C(=O)N/N=C/c2ccc(OC)c(OS(=O)(=O)c3ccccc3)c2)cc1	-5.1
COc1ccc(C)cc1NC(=O)NCc1ccc(F)cc1	7.0
COc1ccccc1NC(=O)CC1C(=O)NCCN1C(=O)Nc1ccccc1 (centres undefined)	0.0
COc1ccc(Nc2nc3c(C)cccc3cc2C#N)c(OC)c1	-8.3
Cn1c(SCC(=O)NCc2ccco2)nnc1-c1ccccc1	437.1*
CC(=O)c1cccc(NC(=O)/C=C/c2ccc([N+](=O)[O-])s2)c1	614.3*
Cn1c(SCC(=O)Nc2ccc(N3CCOCC3)c(Cl)c2)nnc1-c1ccccc1	800.0*
CC(C)Cc1nnc(NC(=O)CS(=O)(=O)Cc2ccccc2)s1	5.7
Cc1nc2cc(C(F)(F)F)ccc2n1C1CCN(CC(=O)NC(C)(C)C)CC1	0.0
COCCNC(=S)NC(=O)c1ccc(C(C)(C)C)cc1	-5.9
CCCCC(=O)N(CCOC)c1nnc(-c2ccc(OC)cc2)s1	3.1
Cc1ccc(C)c(NC(=O)Cn2nnc(-c3ccc(N4CCOCC4)cc3)n2)c1	0.0
Cn1ncc(Cl)c1C(=O)Nc1sc2c(c1C(N)=O)CCC2	-14.4
CC(C)CCNC(=O)[C@@H](NC(=O)c1c(F)cccc1F)C(C)C	94.2*
CC(=O)Nc1ccc(OCC(O)CN2C(C)(C)CC(O)CC2(C)C)cc1 (centres undefined)	3.3
O=C1NC(=O)C(CC(=O)N(Cc2ccco2)C2(C(=O)NC3CCCC3)CCCCC2)N1 (centres undefined)	0.0
CCOC(=O)c1cc(C(C)(C)C)oc1CNC(=O)c1c(C)oc2c1CCCC2	493.3*
O=C(NC(=S)Nc1ccc(N2CCOCC2)cc1)c1cncc(Br)c1	-66.7
SMILES	INS promoter act
CN(C)S(=O)(=O)c1ccc(C(=O)Nc2ccccc2F)cc1	7.1
O=C(CCCCn1c(=S)[nH]c2ccsc2c1=O)NCc1ccc2c(c1)OCO2	-9.5
S=C(NCc1ccco1)N1CCN(c2ccccn2)CC1	-5.3
COc1cccc(C(=O)NC(Cc2ccccc2)c2ccc3c(c2)OCCCO3)c1 (centres undefined)	8.6
COc1ccc(C(=O)Nn2cnc3scc(-c4cccs4)c3c2=O)c(O)c1	0.0
COc1ccc(C2C(C(C)=O)=C(Nc3ccccc3)CC(C)(O)C2C(C)=O)cc1OC (centres undefined)	215.4

Compound activity deposited in PubChem BioAssay by Columbia University Molecular Screening Center.
